Results reported in ChEMBL document CHEMBL1158857, “New steroidal alkaloids from Buxus longifolia” (1997).

Columns and labels:
Salmonella typhi [1] = experiment: (§1) Antibacterial activity against Salmonella typhi assessed per 100 uL of nutrient broth after 24 hrs by tube broth dilution method; format: functional, Salmonella enterica subsp. enterica serovar Typhi
Summary of the method: (§2)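 Tube broth dilution in nutrient broth against sensitive Salmonella typhi: 0.1 mL culture (10^4-10^6 cells/mL) was added to tubes holding 1 mL of test sample at different concentrations plus 1 mL nutrient broth. Tubes were incubated 24 h at 37 °C, growth inhibition was observed, and MIC was recorded. Ampicillin was run the same way as the standard.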

Pseudomonas aeruginosa [2] = experiment: Antibacterial activity against Pseudomonas aeruginosa at 100 ug/100 uL after 24 hrs by tube broth dilution method; format: functional
Salmonella typhi [3] = experiment: as §1; format: functional, Salmonella enterica subsp. enterica serovar Typhi; summary of the method: as §2; remark: listed apart in the source
Shigella flexneri [4] = experiment: Antibacterial activity against Shigella flexneri at 200 ug/100 uL after 24 hrs by tube broth dilution method; format: functional
Escherichia coli [5] = experiment: Antibacterial activity against Escherichia coli at 100 ug/100 uL after 24 hrs by tube broth dilution method; format: functional
Escherichia coli [6] = experiment: Antibacterial activity against Escherichia coli at 200 ug/100 uL after 24 hrs by tube broth dilution method; format: functional
Shigella flexneri [7] = experiment: Antibacterial activity against Shigella flexneri at 100 ug/100 uL after 24 hrs by tube broth dilution method; format: functional
Pseudomonas aeruginosa [8] = experiment: Antibacterial activity against Pseudomonas aeruginosa assessed per 100 uL of nutrient broth after 24 hrs by tube broth dilution method; format: functional
Summary of the method: (§3)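 Tube broth dilution in nutrient broth. Sensitive bacterial culture (0.1 mL of 10^4-10^6 cells/mL) added to tubes holding 1 mL test sample at different concentrations plus 1 mL nutrient broth. Incubated 24 h at 37 °C, then growth inhibition scored visually. Ampicillin run the same way as reference. Minimum inhibitory concentration taken from the dilution series.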

Pseudomonas aeruginosa [9] = experiment: Antibacterial activity against Pseudomonas aeruginosa at 200 ug/100 uL after 24 hrs by tube broth dilution method; format: functional
Salmonella typhi [10] = experiment: Antibacterial activity against Salmonella typhi at 200 ug/100 uL after 24 hrs by tube broth dilution method; format: functional, Salmonella enterica subsp. enterica serovar Typhi; set-up: unit not given here
Salmonella typhi [11] = experiment: Antibacterial activity against Salmonella typhi at 100 ug/100 uL after 24 hrs by tube broth dilution method; format: functional, Salmonella enterica subsp. enterica serovar Typhi; set-up: unit not given here
Escherichia coli [12] = experiment: Antibacterial activity against Escherichia coli assessed per 100 uL of nutrient broth after 24 hrs by tube broth dilution method; format: functional; summary of the method: as §3

Row | SMILES | MIC (Salmonella typhi [1]) | inhibition zone (IZ) (Pseudomonas aeruginosa [2]) | MIC (Salmonella typhi [3]) | inhibition zone (IZ) (Shigella flexneri [4]) | inhibition zone (IZ) (Escherichia coli [5]) | inhibition zone (IZ) (Escherichia coli [6]) | inhibition zone (IZ) (Shigella flexneri [7]) | MIC (Pseudomonas aeruginosa [8]) | inhibition zone (IZ) (Pseudomonas aeruginosa [9]) | inhibition zone (IZ) (Salmonella typhi [10]) | inhibition zone (IZ) (Salmonella typhi [11]) | MIC (Escherichia coli [12])
1 | CC1(C)S[C@@H]2[C@H](NC(=O)[C@H](N)c3ccccc3)C(=O)N2[C@H]1C(=O)O [AMPICILLIN] | 30 µg | 11 mm | 30 µg | 11 mm | 11 mm | 12 mm | 11 mm | 40 µg | 11 mm |  |  | 
2 | CN[C@@H](C)[C@H]1[C@H](O)C[C@@]2(C)[C@@H]3CC[C@H]4C(C)(C)[C@@H](N(C)C)C=C[C@@]45C[C@@]35CC[C@]12C [BUXASAMARINE] | 150 µg | 7 mm | 100 µg | 7 mm |  |  |  | 50 µg | 9 mm | 8 | 6 | 
3 | C=C1[C@@H](N(C)C(C)=O)CC[C@]23C[C@]24CC[C@]2(C)[C@@H]([C@H](C)NC)CC[C@@]2(C)[C@@H]4CC[C@@H]13 [CYCLOBUXAMIDINE] |  |  | 150 µg |  |  | 6 mm |  |  |  | 6 | 6 | 200 µg
4 | CC(=O)O[C@@H]1C[C@@]2(C)[C@@H]3C[C@@H]4OC[C@]5(C)[C@@H](NC(=O)c6ccccc6)CCC(=CC3=CC[C@]2(C)[C@H]1[C@H](C)N(C)C)[C@@H]45 [CYCLOBUXEINE F] | 100 µg | 6 mm | 100 µg | 7 mm |  |  | 7 mm | 10 µg | 8 mm | 8 | 7 | 
